Measured values reported in ChEMBL document CHEMBL1143617, “Potential antitumor agents. 37. Synthesis and antitumor activity of guanylhydrazones from imidazo[2,1-b]thiazoles and from the new heterocyclic system thiazolo[2',3':2,3]imidazo[4,5-c]quinoline” (2005).

Legend:
[1] = tested on: Panel NCI-60 (60 carcinoma cell lines); experiment: Cytotoxic effect against human cancer cell line; (Range=-4.01 to -5.01); type: functional
How it was run: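 NCI 60-cell-line panel, tested at five 10-fold dilutions from 10^-4 M down to 10^-8 M. Results are expressed as log values of growth inhibitory power (GI50) and cytostatic effect.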

[2] = tested on: Panel NCI-60 (60 carcinoma cell lines); experiment: Cytostatic effect against human cancer cell line; (Range=-4.01 to -5.65); type: functional; conditions: read-out: Log TGI (converted)
How it was run: (§1)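 NCI 60 human tumour cell line panel, entered after a three-cell-line prescreen. Five concentrations at 10-fold dilutions: 10-4, 10-5, 10-6, 10^-7 and 10^-8 M. Results given as log values of growth inhibitory power (GI50) and cytostatic effect.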

[3] = tested on: Panel NCI-60 (60 carcinoma cell lines); experiment: Growth inhibitory power against human cancer cell line; (Range=-4.04 to -6.08); type: functional; how it was run: as §1
Rattus norvegicus [4] = species: Rattus norvegicus; experiment: Inhibitory effect on mitochondrial respiration in coupled rat liver mitochondria at 35 uM concentration measured as NADH-O2 activity adding glutamate/malate; State 3
RXF 393 = experiment: Growth inhibitory power against human renal (RXF 393) cell line; type: functional; how it was run: as §1
OVCAR-3 = experiment: Growth inhibitory power against human ovarian (OVCAR-3) cell line cell line; type: functional; how it was run: as §1
Rattus norvegicus [5] = species: Rattus norvegicus; experiment: Compound was tested against rat liver mitochondria respiration; Activity as respiratory control index measured as succinate-O2 activity adding succinate; type: functional
How it was run: (§2)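 Isolated coupled rat liver mitochondria; compound at 35 µM. Oxygen consumption was measured polarographically with a Clark electrode. Reactions were started with a saturating amount of substrate: glutamate/malate (NADH-O2), succinate (succinate-O2) or ascorbate/TMPD (Complex IV). The uncoupled rate was obtained by adding 2,4-dinitrophenol. The respiratory control index was also derived. Rates are in ngA oxygen/min/mg protein, mean of five and eight independent measures.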

Rattus norvegicus [6] = species: Rattus norvegicus; experiment: Inhibitory effect on mitochondrial respiration in coupled rat liver mitochondria at 35 uM concentration measured as TMPD test complex IV activity adding ascorbate; State 4
Rattus norvegicus [7] = species: Rattus norvegicus; experiment: Inhibitory effect on mitochondrial respiration in coupled rat liver mitochondria at 35 uM concentration measured as TMPD test complex IV activity adding ascorbate; State 3
COLO 205 = experiment: Growth inhibitory power against human colon (COLO 205) cell line; type: functional; how it was run: as §1
Rattus norvegicus [8] = species: Rattus norvegicus; experiment: Inhibitory effect on mitochondrial respiration in coupled rat liver mitochondria at 35 uM concentration measured as NADH-O2 activity adding glutamate/malate; State 4
Rattus norvegicus [9] = species: Rattus norvegicus; experiment: Inhibitory effect on mitochondrial respiration in […]-uncoupled rat liver mitochondria; Activity measured as TMPD test complex IV activity adding ascorbate; type: functional; how it was run: as §2
Rattus norvegicus [10] = species: Rattus norvegicus; experiment: Inhibitory effect on mitochondrial respiration in […]-uncoupled rat liver mitochondria; Activity measured as succinate-O2 activity adding succinate; type: functional; how it was run: as §2
Rattus norvegicus [11] = species: Rattus norvegicus; experiment: Inhibitory effect on mitochondrial respiration in […]-uncoupled rat liver mitochondria; Activity measured as NADH-O2 activity adding glutamate/malate; type: functional; how it was run: as §2
Rattus norvegicus [12] = species: Rattus norvegicus; experiment: Compound was tested against rat liver mitochondria respiration; Activity as respiratory control index measured as NADH-O2 activity adding glutamate/malate; type: functional; how it was run: as §2
Rattus norvegicus [13] = species: Rattus norvegicus; experiment: Compound was tested against rat liver mitochondria respiration; Activity as respiratory control index measured as TMPD test complex IV activity adding ascorbate; type: functional; how it was run: as §2
Rattus norvegicus [14] = species: Rattus norvegicus; experiment: Inhibitory effect on mitochondrial respiration in coupled rat liver mitochondria at 35 uM concentration measured as succinate-O2 activity adding succinate; State 4
Rattus norvegicus [15] = species: Rattus norvegicus; experiment: Inhibitory effect on mitochondrial respiration in coupled rat liver mitochondria at 35 uM concentration measured as succinate-O2 activity adding succinate; State 3
K562 = experiment: Growth inhibitory power against human leukemia (K-562)cell line; type: functional; how it was run: as §1

Structure (SMILES)	LC50 (50% lethal concentration) [1] [nM]	TGI [2] [nM]	GI50 [3] [nM]	also measured
COc1cc([N+](=O)[O-])c(OC)cc1-c1nc2sc(C)c(C)n2c1/C=N/N=C(N)N	< 9770	< 2240	< 832	
COc1cc([N+](=O)[O-])c(OC)cc1-c1nc2sc(Cl)cn2c1/C=N/N=C(N)N				Actvity (ngAoxigen/min/mg of RLM) (Rattus norvegicus [4]): 47.7; GI50 (RXF 393): 1450 nM; GI50 (OVCAR-3): 589 nM; Actvity (Rattus norvegicus [5]): 1.7; Actvity (ngAoxigen/min/mg of RLM) (Rattus norvegicus [6]): 98; Actvity (ngAoxigen/min/mg of RLM) (Rattus norvegicus [7]): 142; GI50 (COLO 205): 1550 nM; Actvity (ngAoxigen/min/mg of RLM) (Rattus norvegicus [8]): 23.1; Actvity (ngAoxigen/min/mg of RLM) (Rattus norvegicus [9]): 158; Actvity (ngAoxigen/min/mg of RLM) (Rattus norvegicus [10]): 81.7; Actvity (ngAoxigen/min/mg of RLM) (Rattus norvegicus [11]): 74.2; Actvity (Rattus norvegicus [12]): 2.3; Actvity (Rattus norvegicus [13]): 1.5; Actvity (ngAoxigen/min/mg of RLM) (Rattus norvegicus [14]): 33.4; Actvity (ngAoxigen/min/mg of RLM) (Rattus norvegicus [15]): 54.9; GI50 (K562): 1910 nM
N=C(N)N/N=C/c1c(-c2ccc(O)c(O)c2)nc2sccn12	< 9770	< 2240	< 832	
COc1ccc(OC)c([N+](=O)[O-])c1-c1nc2sc(Cl)cn2c1/C=N/N=C(N)N	< 9770	< 2240	< 832	
COc1ccc(OC)c2c1ncc1c2nc2sccn21	< 9770	< 2240	< 832	
CC(/C=N/NC(=N)N)=N/NC(=N)N				Actvity (ngAoxigen/min/mg of RLM) (Rattus norvegicus [4]): 80; Actvity (Rattus norvegicus [5]): 3.7; Actvity (ngAoxigen/min/mg of RLM) (Rattus norvegicus [6]): 91.1; Actvity (ngAoxigen/min/mg of RLM) (Rattus norvegicus [7]): 128; Actvity (ngAoxigen/min/mg of RLM) (Rattus norvegicus [8]): 17.9; Actvity (ngAoxigen/min/mg of RLM) (Rattus norvegicus [9]): 156; Actvity (ngAoxigen/min/mg of RLM) (Rattus norvegicus [10]): 169; Actvity (ngAoxigen/min/mg of RLM) (Rattus norvegicus [11]): 106; Actvity (Rattus norvegicus [12]): 4.9; Actvity (Rattus norvegicus [13]): 1.7; Actvity (ngAoxigen/min/mg of RLM) (Rattus norvegicus [14]): 39.2; Actvity (ngAoxigen/min/mg of RLM) (Rattus norvegicus [15]): 141
COc1ccc(-c2nc3sccn3c2/C=N/N=C(N)N)cc1OC	< 9770	< 2240	< 832	
COc1ccc(OC)c(-c2nc3sccn3c2/C=N/N=C(N)N)c1	< 9770	< 2240	< 832	
COc1cc(OC)c([N+](=O)[O-])cc1-c1nc2sccn2c1/C=N/N=C(N)N	< 9770	< 2240	< 832	
COc1cc2ncc3c(nc4sccn43)c2cc1OC	< 9770	< 2240	< 832	
COc1cc([N+](=O)[O-])c(OC)cc1-c1nc2sc(C)cn2c1/C=N/N=C(N)N	< 9770	< 2240	< 832	
COc1ccc(OC)c([N+](=O)[O-])c1-c1nc2n(c1/C=N/N=C(N)N)CCS2	< 9770	< 2240	< 832	
O=C1C=CC(=O)c2c1ncc1c2nc2sccn21	< 9770	< 2240	< 832	
COc1ccc(OC)c([N+](=O)[O-])c1-c1nc2sc(C)c(C)n2c1/C=N/N=C(N)N	< 9770	< 2240	< 832	
CCCc1cn2c(/C=N/N=C(N)N)c(-c3c(OC)ccc(OC)c3[N+](=O)[O-])nc2s1	< 9770	< 2240	< 832	
N=C(N)/N=N/c1ccc(NNC(=N)N)c2ncc3c(nc4sccn43)c12	< 9770	< 2240	< 832	
COc1cc([N+](=O)[O-])c(OC)cc1-c1nc2n(c1/C=N/N=C(N)N)CCS2	< 9770	< 2240	< 832	
COc1ccc(OC)c([N+](=O)[O-])c1-c1nc2sc(C)cn2c1/C=N/N=C(N)N	< 9770	< 2240	< 832	
COc1cc([N+](=O)[O-])c(OC)cc1-c1nc2scc(C)n2c1/C=N/N=C(N)N	< 9770	< 2240	< 832	
COc1cc(-c2nc3sccn3c2/C=N/N=C(N)N)c([N+](=O)[O-])cc1OC	< 9770	< 2240	< 832	
COc1ccc(OC)c([N+](=O)[O-])c1-c1nc2sccn2c1/C=N/N=C(N)N	< 9770	< 2240	< 832	
COc1cc([N+](=O)[O-])c(OC)cc1-c1nc2sccn2c1/C=N/NC(=N)N	< 9770	< 2240	< 832	
COc1ccc(OC)c([N+](=O)[O-])c1-c1nc2scc(C)n2c1/C=N/N=C(N)N	< 9770	< 2240	< 832	
N=C(N)N/N=C/c1c(-c2cc(O)ccc2O)nc2sccn12	< 9770	< 2240	< 832	
